Data published in ChEMBL document CHEMBL4229528, “2,4-Diamino-6-methylpyrimidines for the potential treatment of Chagas' disease” (Bioorg Med Chem Lett, 2018).
Converted amounts (≈) assume the structure as drawn. The source made the active and inactive calls. No cut-off for these calls is given here.

Legend:
[1] = tested on: Vero; test: Cytotoxicity against African green monkey Vero cells; type: cell-based; settings: Chlorocebus sabaeus
[2] = tested on: Trypanosoma cruzi; test: Antitrypanosomal activity against Trypanosoma cruzi amastigote forms infected in African green monkey Vero cells; type: functional, organism-based
How it was run: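 T. cruzi amastigotes cultured intracellularly in Vero host cells. EC50 determined from concentration-response, reported as pEC50. Mean of two determinations ± range, or of three or more ± standard deviation, depending on the series.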

[3] = Selectivity ratio of pEC50 for African green monkey Vero cells to pEC50 for Trypanosoma cruzi amastigote forms infected in African green monkey Vero cells; type: toxicity
How it was run: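 Ratio of Vero pEC50 to T. cruzi intracellular amastigote pEC50, with both values from the Vero-cell amastigote culture format.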

[4] = Kinetic solubility of the compound in water up to 250 uM by laser nephelometry; type: physicochemical; settings: read-out: Kinetic_solubility
How it was run: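 Measured in water after dilution from a DMSO solution of compound.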

[5] = Intrinsic clearance in CD-1 mouse liver microsomes at 0.5 uM after 30 mins in presence of NADPH by UPLC-MS/MS analysis; type: ADME, microsome; settings: 0.5 h
[6] = target: Sterol 14-alpha demethylase (Trypanosoma cruzi (strain CL Brener), UniProt Q7Z1V1); test: (§1) Inhibition of Trypanosoma cruzi CYP51
[7] = target: Sterol 14-alpha demethylase (Trypanosoma cruzi (strain CL Brener)) (UniProt Q7Z1V1); test: as §1
[8] = target: Cannabinoid receptor 1 (Homo sapiens, UniProt P21554); test: Inhibition of CB1 (unknown origin)
[9] = target: Aurora kinase B (Homo sapiens, UniProt Q96GD4); test: Inhibition of aurora B (unknown origin)
[10] = target: Voltage-gated inwardly rectifying potassium channel KCNH2 (Homo sapiens, UniProt Q12809); test: Inhibition of human ERG
Voltage-gated inwardly rectifying potassium channel KCNH2, sequence (Q12809 whole entry): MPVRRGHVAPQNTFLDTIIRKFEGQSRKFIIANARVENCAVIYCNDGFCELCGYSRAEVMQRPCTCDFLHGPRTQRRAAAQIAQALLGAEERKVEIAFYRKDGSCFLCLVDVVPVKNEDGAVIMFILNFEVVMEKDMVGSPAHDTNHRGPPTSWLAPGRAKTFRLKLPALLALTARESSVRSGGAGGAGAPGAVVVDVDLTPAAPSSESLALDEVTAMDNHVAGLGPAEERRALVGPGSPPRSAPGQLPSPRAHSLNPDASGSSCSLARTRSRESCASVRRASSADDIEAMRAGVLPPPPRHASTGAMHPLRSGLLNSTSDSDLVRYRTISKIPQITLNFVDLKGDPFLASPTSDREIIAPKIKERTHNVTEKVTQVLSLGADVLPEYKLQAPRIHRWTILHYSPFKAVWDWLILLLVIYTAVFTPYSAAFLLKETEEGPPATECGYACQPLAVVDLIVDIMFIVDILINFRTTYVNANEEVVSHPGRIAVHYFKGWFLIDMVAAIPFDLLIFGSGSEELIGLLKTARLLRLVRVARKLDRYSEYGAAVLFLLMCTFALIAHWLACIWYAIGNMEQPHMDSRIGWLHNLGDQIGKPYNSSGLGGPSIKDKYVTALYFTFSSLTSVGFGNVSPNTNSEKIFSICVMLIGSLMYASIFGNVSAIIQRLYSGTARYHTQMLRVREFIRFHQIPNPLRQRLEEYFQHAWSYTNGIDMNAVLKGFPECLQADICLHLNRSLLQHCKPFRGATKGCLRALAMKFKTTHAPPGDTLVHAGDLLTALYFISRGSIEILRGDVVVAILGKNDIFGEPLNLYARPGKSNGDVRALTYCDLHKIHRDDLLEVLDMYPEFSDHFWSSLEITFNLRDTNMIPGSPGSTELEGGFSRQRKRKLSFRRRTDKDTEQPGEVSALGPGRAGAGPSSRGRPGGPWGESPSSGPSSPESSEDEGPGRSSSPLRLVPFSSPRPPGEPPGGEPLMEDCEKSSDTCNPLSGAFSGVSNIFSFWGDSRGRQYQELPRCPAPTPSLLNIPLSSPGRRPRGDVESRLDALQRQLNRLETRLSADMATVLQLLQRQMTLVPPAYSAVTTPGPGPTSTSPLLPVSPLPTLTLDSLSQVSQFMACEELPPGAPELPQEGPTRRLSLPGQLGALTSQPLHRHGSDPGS

Sterol 14-alpha demethylase (Trypanosoma cruzi (strain CL Brener)), sequence (Q7Z1V1 whole entry, looked up): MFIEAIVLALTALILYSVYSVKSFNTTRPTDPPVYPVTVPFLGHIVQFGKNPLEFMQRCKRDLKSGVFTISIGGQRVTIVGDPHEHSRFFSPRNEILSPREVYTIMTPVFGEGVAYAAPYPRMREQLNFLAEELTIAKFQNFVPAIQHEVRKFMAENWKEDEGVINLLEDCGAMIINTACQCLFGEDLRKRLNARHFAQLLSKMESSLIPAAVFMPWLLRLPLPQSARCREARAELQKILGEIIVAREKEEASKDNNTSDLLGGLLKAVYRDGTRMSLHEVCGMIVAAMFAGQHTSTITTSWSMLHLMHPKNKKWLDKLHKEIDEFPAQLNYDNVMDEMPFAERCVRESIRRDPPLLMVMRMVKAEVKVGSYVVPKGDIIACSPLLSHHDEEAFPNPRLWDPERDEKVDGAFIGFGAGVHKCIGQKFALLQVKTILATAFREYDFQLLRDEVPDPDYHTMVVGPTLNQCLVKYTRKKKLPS
Aurora kinase B, sequence (Q96GD4 whole entry): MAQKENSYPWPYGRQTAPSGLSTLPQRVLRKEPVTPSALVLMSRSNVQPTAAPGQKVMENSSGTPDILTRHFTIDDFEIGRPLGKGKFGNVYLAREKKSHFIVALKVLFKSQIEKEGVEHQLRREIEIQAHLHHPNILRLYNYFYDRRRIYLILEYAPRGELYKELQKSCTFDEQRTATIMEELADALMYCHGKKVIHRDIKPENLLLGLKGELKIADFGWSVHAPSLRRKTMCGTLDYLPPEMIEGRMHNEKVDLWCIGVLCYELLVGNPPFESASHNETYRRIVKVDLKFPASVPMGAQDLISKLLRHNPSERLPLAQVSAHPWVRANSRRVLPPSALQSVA
Cannabinoid receptor 1, sequence (P21554 whole entry): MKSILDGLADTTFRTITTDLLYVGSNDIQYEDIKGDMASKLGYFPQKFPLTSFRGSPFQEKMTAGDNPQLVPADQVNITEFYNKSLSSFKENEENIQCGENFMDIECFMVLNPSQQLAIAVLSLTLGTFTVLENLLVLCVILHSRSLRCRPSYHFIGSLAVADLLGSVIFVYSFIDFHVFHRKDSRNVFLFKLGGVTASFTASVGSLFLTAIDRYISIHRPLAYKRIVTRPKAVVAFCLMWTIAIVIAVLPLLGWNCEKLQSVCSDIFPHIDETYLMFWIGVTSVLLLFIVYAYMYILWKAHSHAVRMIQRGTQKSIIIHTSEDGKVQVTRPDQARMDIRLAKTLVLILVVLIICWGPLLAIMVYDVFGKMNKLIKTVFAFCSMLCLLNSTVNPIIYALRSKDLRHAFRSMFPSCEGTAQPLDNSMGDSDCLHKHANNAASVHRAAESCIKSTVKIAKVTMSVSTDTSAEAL
Sterol 14-alpha demethylase, sequence (Q7Z1V1 whole entry): as the sequence (Q7Z1V1 whole entry, looked up) above

| EC50 [2] [µM] | solubility kinetic [4] [µM] | CLH [5] [mL/min/g] | IC50 [6] [µM] | inhibition [7] | IC50 [8] [µM] | IC50 [9] [µM] | Structure (SMILES) | EC50 [1] [µM] | selectivity ratio [3] | IC50 [10] [µM] |
| --- | --- | --- | --- | --- | --- | --- | --- | --- | --- | --- |
| 7.94 | > 250 | 18 | – | – | – | – | COc1cc(Nc2nc(C)cc(N3CCOCC3)n2)ccc1F | > 50.1 | > 6 | – |
| 0.158 | 20 (≈ 8.15 µg/mL) | 0.7 | > 10 | – | – | – | COc1cc(OC)cc(C(=O)Nc2ccc(Nc3nc(C)cc(N(C)C)n3)cc2)c1 | – | 40 | – |
| – | > 250 | 28 | – | inactive | – | – | Cc1cc(N(C)C)nc(NCc2ccccc2)n1 | > 50.1 | > 16 | – |
| 3.98 | 160 (≈ 42 µg/mL) | 29 | – | – | – | – | COc1cc(Nc2nccc(N(C)C)n2)ccc1F | > 50.1 | > 13 | – |
| – | 220 (≈ 66.5 µg/mL) | 14 | – | – | – | – | COc1cc(Nc2nc(C)cc(N3CCCC3)n2)ccc1F | – | 63 | – |
| 1.26 | > 250 | 14 | – | – | – | – | Cc1cc(N(C)C)nc(Nc2ccc3c(c2)OCO3)n1 | > 50.1 | > 40 | – |
| 7.94 | > 250 | 35 | – | – | – | – | COc1cc(Nc2nc(CO)cc(N(C)C)n2)ccc1F | > 50.1 | > 6 | – |
| 1 | > 250 | 12 | – | – | – | – | Cc1cc(N(C)C)nc(NCc2ccc(Cl)cc2)n1 | 25.1 | 25 | – |
| 0.398 | > 250 | 10 | – | – | – | – | Cc1cc(Nc2ccc(F)cc2)nc(NCc2ccccc2)n1 | 7.94 | 20 | – |
| 25.1 | 110 (≈ 36.3 µg/mL) | – | – | – | – | – | COc1cc(Nc2nc(N(C)C)cc(C(F)(F)F)n2)ccc1F | > 50.1 | > 2 | – |
| – | 170 (≈ 51.7 µg/mL) | 50 | – | – | – | – | COc1cc(Nc2nc(C(C)C)cc(N(C)C)n2)ccc1F | > 50.1 | > 25 | – |
| 0.794 | > 250 | 15 | – | – | – | – | COc1cccc(Nc2nc(C)cc(N(C)C)n2)c1 | > 50.1 | > 63 | – |
| – | – | – | – | – | – | – | Cc1cc(N(C)C)nc(NC2CCN(C(=O)Cc3ccc(F)cc3F)CC2)n1 | > 50.1 | > 16 | – |
| 1.58 | > 250 | 10 | – | – | – | – | COc1ccc(Nc2nc(C)cc(N(C)C)n2)cc1 | > 50.1 | > 32 | – |
| 0.794 | – | – | – | – | – | – | COc1ccccc1NC(=O)c1ccc(Nc2nc(C)cc(N(C)C)n2)cc1 | 0.631 | 1.3 | – |
| 0.398 | > 250 | 4.2 | – | inactive | 0.0631 | 0.0398 | COc1cc(OC)cc(C(=O)N[C@H]2CC[C@H](Nc3nc(C)cc(N(C)C)n3)CC2)c1 | – | 100 | 3.98 |
| 7.94 | 219 (≈ 74.8 µg/mL) | – | – | – | – | – | COc1cc(Nc2nc(C)cc(N3CCCC(C#N)C3)n2)ccc1F (centres undefined) | – | 5 | – |
| – | > 250 | 3.4 | – | – | – | – | COc1cc(Nc2nc(C(=O)N3CCCC3)cc(N(C)C)n2)ccc1F | > 50.1 | > 1.6 | – |
| 1.26 | > 250 | 11 | – | – | – | – | Cc1cc(N(C)C)nc(N[C@H](C)c2ccccc2)n1 | > 50.1 | > 40 | – |
| 1.26 | – | – | – | – | – | – | Cc1cc(N(C)C)nc(Nc2ccc(C(=O)NCc3ccccc3)cc2)n1 | 5.01 | 4 | – |
| 1.58 | > 250 | 35 | – | – | – | – | CCOC1CCCN(c2cc(C)nc(Nc3ccc(F)c(OC)c3)n2)C1 (centres undefined) | 25.1 | 16 | – |
| 0.398 | > 250 | 17 | – | inactive | – | – | COc1cc(Nc2nc(C)cc(N(C)C)n2)ccc1F | – | 80 | 5.01 |
| 15.8 | > 250 | 3.8 | – | – | – | – | Cc1cc(N(C)C)nc(NCC2CCOCC2)n1 | > 50.1 | > 3 | – |
| 0.794 | > 250 | 8 | – | – | – | – | COc1cc(Nc2nc(C)cc(NCc3ccccc3)n2)ccc1F | 5.01 | 6.3 | – |
| 0.2 | > 250 | 20 | – | – | – | – | COc1cccc(Nc2cc(C)nc(NCc3ccccc3)n2)c1 | 7.94 | 40 | – |
| – | – | – | – | – | – | – | Cc1cc(N(C)C)nc(Nc2ccc(C(=O)N3CCCCC3)cc2)n1 | > 50.1 | > 25 | – |
| 1.26 | > 250 | – | – | – | – | – | Cc1cc(N(C)C)nc(N[C@H]2CC[C@H](NC(=O)c3ccccc3)CC2)n1 | > 50.1 | > 40 | – |
| 7.94 | > 250 | 35 | – | – | – | – | COc1cc(Nc2nc(C)cc(N3CCC(F)(F)C3)n2)ccc1F | – | 4 | – |
| – | 180 (≈ 60.9 µg/mL) | 10 | – | – | – | – | COc1cc(Nc2cc(C)nc(NCc3ccccc3)n2)ccc1F | 5.01 | 63 | – |
| 1 | 160 (≈ 50.6 µg/mL) | 17 | – | – | – | – | COc1cc(Nc2nc(C)cc(N3CCCCC3)n2)ccc1F | 15.8 | 16 | – |
